Laboratory results reported in paper PMC3048920 (Clinical cancer research : an official journal of the …, 2011).

Legend:
[1] = system: patients with advanced solid malignancies; assay: Phase I dose escalation: dose-limiting toxicities and maximum tolerated dose; format: in vivo; settings: for Even ts, n/N: DLT events, cycle 1
[2] = system: advanced malignant solid tumors; assay: Tumor response; format: in vivo, human
NSCLC = assay: Tumor response in NSCLC patients, correlated with tumor genotype; format: in vivo, human
Summary of the method: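 NSCLC patients treated with oral once-daily test compound had tumors assessed by RECIST v1.0 at baseline, every two cycles and at end of treatment. Response was related to genotype. Archived tumor, or a fresh baseline biopsy where feasible, was tested for EGFR and KRAS mutations and EGFR/HER2 copy number by site laboratories, Pfizer or Genzyme.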

[3] = system: Ki67 and pERK1/2 (pMAPK) in skin biopsies; assay: Skin biopsy pharmacodynamic biomarkers by immunohistochemistry; format: in vivo, human; settings: with increased dose, Cmax, AUCtau and Ctrough; baseline vs cycle 1 day 14; P < 0.05
[4] = system: patients with advanced solid malignancies; assay: Treatment-related adverse events and laboratory abnormalities; format: in vivo
[5] = human, in vivo
[6] = EGFR Exon 19 deletion, 17 patients
[7] = EGFR Exon 19 deletion/T790M, 4 patients
[8] = EGFR Exon 20 insertion, 6 patients (one not evaluable)
[9] = EGFR mutation unknown, 12 patients (one not evaluable)
[10] = EGFR wild type, 12 patients (one not evaluable)
[11] = Schedule A (n = 111), treatment-related, all cycles
[12] = Schedule B (n = 10), treatment-related, all cycles

COc1cc2ncnc(Nc3ccc(F)c(Cl)c3)c2cc1NC(=O)/C=C/CN1CCCCC1 [PF299804]
total number of DLTs, share of treated patients ([1]; 45 mg including loading-dose cohort, four of 71 treated patients): 6%
total number of DLTs, share of treated patients ([1]; 45 mg, two of 52 treated patients): 4%
Even ts, n/N ([1]; Schedule A, 0.5 mg/day): 0/3
Even ts, n/N ([1]; Schedule A, 1 mg/day): 0/3
Even ts, n/N ([1]; Schedule A, 2 mg/day): 0/3
Even ts, n/N ([1]; Schedule A, 4 mg/day): 0/5
Even ts, n/N ([1]; Schedule A, 8 mg/day): 0/3
Even ts, n/N ([1]; Schedule A, 16 mg/day): 0/4
Even ts, n/N ([1]; Schedule A, 30 mg/day): 1/13
Even ts, n/N ([1]; Schedule A, 45 mg/day (loading dose)): 2/19
Even ts, n/N ([1]; Schedule A, 45 mg/day): 2/52
Even ts, n/N ([1]; Schedule A, 60 mg/day): 3/6
Even ts, n/N ([1]; Schedule B, 60 mg/day): 1/10
maximum tolerated dose (MTD) ([1]; continuous once-daily dosing): 45 mg/day
complete responses ([2]; 110 patients with at least one response evaluation): No complete responses
patients with PR ([2]; four of 110 evaluated patients, all NSCLC): 3.6%
patients with stable disease as best response ([2]; over all treatment cohorts, 110 evaluated): 44 patients
objective response to treatment (NSCLC; 4 patients with exon 19 deletions and documented T790M): None
Treatment Outcome, PD (patients) (NSCLC; [6]): 7
Treatment Outcome, PR (patients) (NSCLC; [6]): 2
Treatment Outcome, SD (patients) (NSCLC; [6]): 8
Treatment Outcome, PD (patients) (NSCLC; [7]): SD:2; PD:2
Treatment Outcome, SD (patients) (NSCLC; [7]): SD:2; PD:2
Treatment Outcome, PD (patients) (NSCLC; [8]): 2
Treatment Outcome, PR (patients) (NSCLC; [8]): 1
Treatment Outcome, SD (patients) (NSCLC; [8]): 2
Treatment Outcome, PD (patients) (NSCLC; EGFR L858R, 4 patients): 1
Treatment Outcome, SD (patients) (NSCLC; EGFR L858R, 4 patients): 3
Treatment Outcome, PD (patients) (NSCLC; EGFR mutant, Other, 2 patients): SD: 1; PD:1
Treatment Outcome, SD (patients) (NSCLC; EGFR mutant, Other, 2 patients): SD: 1; PD:1
Treatment Outcome, IND (patients) (NSCLC; [9]): 1
Treatment Outcome, PD (patients) (NSCLC; [9]): 2
Treatment Outcome, PR (patients) (NSCLC; [9]): 1
Treatment Outcome, SD (patients) (NSCLC; [9]): 7
Treatment Outcome, IND (patients) (NSCLC; [10]): 1
Treatment Outcome, PD (patients) (NSCLC; [10]): 5
Treatment Outcome, SD (patients) (NSCLC; [10]): 5
Treatment Outcome, SD (patients) (NSCLC; HER2 amplified, 2 patients): SD:2
additional patients with stable disease (SD) of ≥6 weeks duration (NSCLC; NSCLC patients): 28 patients
levels of pMAPK in skin biopsy [3]: significantly decreased
Anorexia, Grade 1, n (%) [4, 11]: 12 (10.8) n (%)
Anorexia, Grade 2, n (%) [4, 11]: 9 (8.1) n (%)
Anorexia, Grade 3, n (%) [4, 11]: 2 (1.8) n (%)
Anorexia, Total, n (%) [4, 11]: 23 (20.7) n (%)
Dermatitis acneiform, Grade 1, n (%) [4, 11]: 11 (9.9) n (%)
Dermatitis acneiform, Grade 2, n (%) [4, 11]: 3 (2.7) n (%)
Dermatitis acneiform, Grade 3, n (%) [4, 11]: 6 (5.4) n (%)
Dermatitis acneiform, Total, n (%) [4, 11]: 20 (18.0) n (%)
Diarrhea, Grade 1, n (%) [4, 11]: 43 (38.7) n (%)
Diarrhea, Grade 2, n (%) [4, 11]: 20 (18.0) n (%)
Diarrhea, Grade 3, n (%) [4, 11]: 11 (9.9) n (%)
Diarrhea, Total, n (%) [4, 11]: 74 (66.7) n (%)
Dry skin, Grade 1, n (%) [4, 11]: 29 (26.1) n (%)
Dry skin, Grade 2, n (%) [4, 11]: 1 (0.9) n (%)
Dry skin, Grade 3, n (%) [4, 11]: 0 n (%)
Dry skin, Total, n (%) [4, 11]: 30 (27.0) n (%)
Fatigue, Grade 1, n (%) [4, 11]: 20 (18.0) n (%)
Fatigue, Grade 2, n (%) [4, 11]: 15 (13.5) n (%)
Fatigue, Grade 3, n (%) [4, 11]: 3 (2.7) n (%)
Fatigue, Total, n (%) [4, 11]: 38 (34.2) n (%)
Nausea, Grade 1, n (%) [4, 11]: 28 (25.2) n (%)
Nausea, Grade 2, n (%) [4, 11]: 7 (6.3) n (%)
Nausea, Grade 3, n (%) [4, 11]: 1 (0.9) n (%)
Nausea, Total, n (%) [4, 11]: 36 (32.4) n (%)
Rash, Grade 1, n (%) [4, 11]: 30 (27.0) n (%)
Rash, Grade 2, n (%) [4, 11]: 16 (14.4) n (%)
Rash, Grade 3, n (%) [4, 11]: 4 (3.6) n (%)
Rash, Total, n (%) [4, 11]: 50 (45.0) n (%)
Stomatitis, Grade 1, n (%) [4, 11]: 17 (15.3) n (%)
Stomatitis, Grade 2, n (%) [4, 11]: 9 (8.1) n (%)
Stomatitis, Grade 3, n (%) [4, 11]: 4 (3.6) n (%)
Stomatitis, Total, n (%) [4, 11]: 30 (27.0) n (%)
Vomiting, Grade 1, n (%) [4, 11]: 14 (12.6) n (%)
Vomiting, Grade 2, n (%) [4, 11]: 3 (2.7) n (%)
Vomiting, Grade 3, n (%) [4, 11]: 1 (0.9) n (%)
Vomiting, Total, n (%) [4, 11]: 18 (16.2) n (%)
Alopecia, Grade 1, n (%) [4, 12]: 2 (20.0) n (%)
Alopecia, Grade 2, n (%) [4, 12]: 0 n (%)
Alopecia, Grade 3, n (%) [4, 12]: 0 n (%)
Alopecia, Total, n (%) [4, 12]: 2 (20.0) n (%)
Anorexia, Grade 1, n (%) [4, 12]: 0 n (%)
Anorexia, Grade 2, n (%) [4, 12]: 3 (30.0) n (%)
Anorexia, Grade 3, n (%) [4, 12]: 0 n (%)
Anorexia, Total, n (%) [4, 12]: 3 (30.0) n (%)
Dermatitis acneiform, Grade 1, n (%) [4, 12]: 0 n (%)
Dermatitis acneiform, Grade 2, n (%) [4, 12]: 3 (30.0) n (%)
Dermatitis acneiform, Grade 3, n (%) [4, 12]: 0 n (%)
Dermatitis acneiform, Total, n (%) [4, 12]: 3 (30.0) n (%)
Diarrhea, Grade 1, n (%) [4, 12]: 2 (20.0) n (%)
Diarrhea, Grade 2, n (%) [4, 12]: 5 (50.0) n (%)
Diarrhea, Grade 3, n (%) [4, 12]: 2 (20.0) n (%)
Diarrhea, Total, n (%) [4, 12]: 9 (90.0) n (%)
Dry eye, Grade 1, n (%) [4, 12]: 1 (10.0) n (%)
Dry eye, Grade 2, n (%) [4, 12]: 2 (20.0) n (%)
Dry eye, Grade 3, n (%) [4, 12]: 0 n (%)
Dry eye, Total, n (%) [4, 12]: 3 (30.0) n (%)
Dry skin, Grade 1, n (%) [4, 12]: 1 (10.0) n (%)
Dry skin, Grade 2, n (%) [4, 12]: 2 (20.0) n (%)
Dry skin, Grade 3, n (%) [4, 12]: 0 n (%)
Dry skin, Total, n (%) [4, 12]: 3 (30.0) n (%)
Eye pain, Grade 1, n (%) [4, 12]: 2 (20.0) n (%)
Eye pain, Grade 2, n (%) [4, 12]: 0 n (%)
Eye pain, Grade 3, n (%) [4, 12]: 0 n (%)
Eye pain, Total, n (%) [4, 12]: 2 (20.0) n (%)
Fatigue, Grade 1, n (%) [4, 12]: 0 n (%)
Fatigue, Grade 2, n (%) [4, 12]: 3 (30.0) n (%)
Fatigue, Grade 3, n (%) [4, 12]: 1 (10.0) n (%)
Fatigue, Total, n (%) [4, 12]: 4 (40.0) n (%)
Nausea, Grade 1, n (%) [4, 12]: 1 (10.0) n (%)
Nausea, Grade 2, n (%) [4, 12]: 2 (20.0) n (%)
Nausea, Grade 3, n (%) [4, 12]: 1 (10.0) n (%)
Nausea, Total, n (%) [4, 12]: 4 (40.0) n (%)
Pruritus, Grade 1, n (%) [4, 12]: 2 (20.0) n (%)
Pruritus, Grade 2, n (%) [4, 12]: 0 n (%)
Pruritus, Grade 3, n (%) [4, 12]: 0 n (%)
Pruritus, Total, n (%) [4, 12]: 2 (20.0) n (%)
Rash, Grade 1, n (%) [4, 12]: 4 (40.0) n (%)
Rash, Grade 2, n (%) [4, 12]: 2 (20.0) n (%)
Rash, Grade 3, n (%) [4, 12]: 0 n (%)
Rash, Total, n (%) [4, 12]: 6 (60.0) n (%)
Skin exfoliation, Grade 1, n (%) [4, 12]: 1 (10.0) n (%)
Skin exfoliation, Grade 2, n (%) [4, 12]: 0 n (%)
Skin exfoliation, Grade 3, n (%) [4, 12]: 1 (10.0) n (%)
Skin exfoliation, Total, n (%) [4, 12]: 2 (20.0) n (%)
Skin fissures, Grade 1, n (%) [4, 12]: 2 (20.0) n (%)
Skin fissures, Grade 2, n (%) [4, 12]: 1 (10.0) n (%)
Skin fissures, Grade 3, n (%) [4, 12]: 0 n (%)
Skin fissures, Total, n (%) [4, 12]: 3 (30.0) n (%)
Stomatitis, Grade 1, n (%) [4, 12]: 1 (10.0) n (%)
Stomatitis, Grade 2, n (%) [4, 12]: 1 (10.0) n (%)
Stomatitis, Grade 3, n (%) [4, 12]: 1 (10.0) n (%)
Stomatitis, Total, n (%) [4, 12]: 3 (30.0) n (%)
Vomiting, Grade 1, n (%) [4, 12]: 2 (20.0) n (%)
Vomiting, Grade 2, n (%) [4, 12]: 1 (10.0) n (%)
Vomiting, Grade 3, n (%) [4, 12]: 0 n (%)
Vomiting, Total, n (%) [4, 12]: 3 (30.0) n (%)
total AEs ([4]; all 121 patients): 1,416 AEs
AEs considered to be related to study drug ([4]; all schedules): 709 AEs
patients experiencing AEs related to study drug ([4]; all schedules, of 121): 111 patients
AEs considered to be related to study drug ([4]; schedule A): 626 AEs
patients experiencing AEs related to study drug ([4]; schedule A): 102 patients
patients with dose interruptions as a result of treatment-related AEs ([4]; schedule A): 29
AEs considered to be related to study drug ([4]; schedule B): 83 AEs
patients with dose interruptions as a result of treatment-related AEs ([4]; schedule B): 3
terminal half-life (t1/2) [5]: 59 to 85 h
